In brackets after ≈: the same amount, converted by molar mass.
Legend:
[1] = Inhibition of adenosine transporter (unknown origin); format: ADME, Homo sapiens
[2] = Intrinsic clearance in human liver S9 fraction; format: ADME, subcellular; details: read-out: CLH
[3] = Permeability at pH 7.4 by PAMPA; format: ADME; details: read-out: permeability
[4] = tested on: UDP-glucuronosyltransferases (UGTs); assay: Drug metabolism assessed as human UGT-mediated metabolism by measuring intrinsic clearance; format: ADME, protein assay
[5] = target: T1, Amine oxidase [flavin-containing] B (Homo sapiens, UniProt P27338); assay: Inhibition of monoamino oxidase B (unknown origin)
T1 sequence (P27338 whole entry): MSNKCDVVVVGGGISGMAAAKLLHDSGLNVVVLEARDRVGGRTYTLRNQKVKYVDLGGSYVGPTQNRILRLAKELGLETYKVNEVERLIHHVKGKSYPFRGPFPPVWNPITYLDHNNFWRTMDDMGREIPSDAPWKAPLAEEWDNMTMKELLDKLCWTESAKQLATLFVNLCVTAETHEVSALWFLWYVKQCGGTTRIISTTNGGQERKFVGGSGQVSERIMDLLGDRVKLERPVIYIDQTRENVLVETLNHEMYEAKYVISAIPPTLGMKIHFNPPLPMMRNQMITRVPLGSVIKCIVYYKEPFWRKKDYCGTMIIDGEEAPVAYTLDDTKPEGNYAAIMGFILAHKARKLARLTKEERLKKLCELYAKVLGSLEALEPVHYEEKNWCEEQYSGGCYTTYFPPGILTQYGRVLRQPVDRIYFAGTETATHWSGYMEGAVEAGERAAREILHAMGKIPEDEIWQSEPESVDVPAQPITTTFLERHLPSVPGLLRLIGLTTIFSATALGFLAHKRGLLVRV

[6] = Intrinsic clearance in human hepatocytes; format: ADME, cell-based, Hepatocyte
[7] = Lipophilicity, logD of the compound at pH 7.4; format: physicochemical; details: buffer
[8] = target: Broad substrate specificity ATP-binding cassette transporter ABCG2 (Homo sapiens, UniProt Q9UNQ0); assay: Inhibition of BCRP (unknown origin); format: ADME
[9] = target: UDP-glucuronosyltransferase 1A4 (Homo sapiens, UniProt P22310); assay: Drug metabolism assessed as human UGT1A4-mediated metabolism by measuring intrinsic clearance; format: ADME; details: recombinant enzyme
[10] = Kinetic aqueous solubility of the compound; format: physicochemical; details: buffer; read-out: Kinetic_solubility
[11] = Intrinsic clearance in mouse liver S9 fraction; format: ADME, subcellular; details: read-out: CLH
[12] = Half life in mouse liver S9 fraction; format: ADME, subcellular
In short: (§1)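 Metabolic stability of the dihydrodiols measured in vitro with mouse and human liver S9 fractions and with mouse and human hepatocytes; half-life from substrate depletion.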

[13] = Inhibition of adenosine transporter (unknown origin) at 10 uM; format: ADME; details: human
[14] = target: UGT1A3 (Homo sapiens, UniProt P35503); assay: Inhibition of human UGT1A3 assessed as residual enzyme activity at 10 uM relative to control; format: ADME; details: read-out: Activity
[15] = Protein binding in human plasma assessed as bound fraction; format: ADME, cell-free; details: read-out: PPB (converted)
In short: (§2)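 Binding measured in 100% plasma; reported as fraction bound.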

[16] = Protein binding in mouse plasma assessed as bound fraction; format: ADME, cell-free; in short: as §2
[17] = Retention time in beta-naphthoflavone/phenobarbital-induced rat liver S9 fraction at 100 ug/ml in presence of NADPH measured after 4 hrs by UV-Vis spectroscopy; format: ADME, subcellular; details: s9, 4 h
[18] = Half life in human hepatocytes; format: ADME, cell-based, Hepatocyte; in short: as §1
[19] = Drug level in beta-naphthoflavone/phenobarbital-induced rat liver S9 fraction treated with 100 ug/ml Ezutromid-1 assessed as compound formation in presence of NADPH measured after 4 hrs by UV-Vis spectroscopy; format: ADME, subcellular; details: s9, 4 h
[20] = target: UGT1A9 (Homo sapiens, UniProt O60656); assay: Inhibition of human UGT1A9 assessed as residual enzyme activity at 10 uM relative to control; format: ADME; details: read-out: Activity
[21] = Retention time in beta-naphthoflavone/phenobarbital-induced rat liver S9 fraction at 100 ug/ml in presence of NADPH by LC-MS/MS analysis; format: ADME, subcellular
[22] = Half life in human liver S9 fraction; format: ADME, subcellular; in short: as §1
[23] = Half life in mouse hepatocytes; format: ADME, cell-based, Hepatocyte; in short: as §1
[24] = target: Solute carrier organic anion transporter family member 1B3 (Homo sapiens, UniProt Q9NPD5); assay: Inhibition of OATP1B3 (unknown origin); format: ADME
[25] = target: Solute carrier organic anion transporter family member 1B1 (Homo sapiens, UniProt Q9Y6L6); assay: Inhibition of OATP1B1 (unknown origin); format: ADME
[26] = target: Multidrug and toxin extrusion protein 1 (Homo sapiens, UniProt Q96FL8); assay: Inhibition of MATE1 (unknown origin); format: ADME
[27] = Intrinsic clearance in mouse hepatocytes; format: ADME, cell-based, Hepatocyte
[28] = Retention time in human plasma by LC-MS/MS analysis; format: ADME, cell-free
[29] = target: T1, Amine oxidase [flavin-containing] B; assay: Inhibition of monoamino oxidase B (unknown origin) at 10 uM

Chain of Solute carrier organic anion transporter family member 1B3 (Q9NPD5 whole entry): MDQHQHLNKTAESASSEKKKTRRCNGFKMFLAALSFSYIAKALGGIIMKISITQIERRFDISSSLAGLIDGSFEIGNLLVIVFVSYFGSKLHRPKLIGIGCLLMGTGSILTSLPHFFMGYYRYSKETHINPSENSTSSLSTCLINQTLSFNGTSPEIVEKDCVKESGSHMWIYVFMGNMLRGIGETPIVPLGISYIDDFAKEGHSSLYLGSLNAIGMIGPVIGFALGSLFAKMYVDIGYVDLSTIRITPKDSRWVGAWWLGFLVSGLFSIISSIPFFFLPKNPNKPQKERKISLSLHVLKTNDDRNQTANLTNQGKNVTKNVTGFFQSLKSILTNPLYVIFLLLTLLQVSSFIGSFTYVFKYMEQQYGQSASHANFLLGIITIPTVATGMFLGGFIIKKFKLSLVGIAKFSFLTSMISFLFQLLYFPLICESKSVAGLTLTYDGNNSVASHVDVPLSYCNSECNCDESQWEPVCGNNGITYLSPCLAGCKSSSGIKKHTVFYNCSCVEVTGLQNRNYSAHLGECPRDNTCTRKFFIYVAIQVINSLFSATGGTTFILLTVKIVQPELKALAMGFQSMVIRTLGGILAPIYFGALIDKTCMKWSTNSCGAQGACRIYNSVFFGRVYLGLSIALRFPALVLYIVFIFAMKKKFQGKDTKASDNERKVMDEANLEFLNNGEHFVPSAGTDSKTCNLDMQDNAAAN
Chain of UDP-glucuronosyltransferase 1A4 (P22310 whole entry): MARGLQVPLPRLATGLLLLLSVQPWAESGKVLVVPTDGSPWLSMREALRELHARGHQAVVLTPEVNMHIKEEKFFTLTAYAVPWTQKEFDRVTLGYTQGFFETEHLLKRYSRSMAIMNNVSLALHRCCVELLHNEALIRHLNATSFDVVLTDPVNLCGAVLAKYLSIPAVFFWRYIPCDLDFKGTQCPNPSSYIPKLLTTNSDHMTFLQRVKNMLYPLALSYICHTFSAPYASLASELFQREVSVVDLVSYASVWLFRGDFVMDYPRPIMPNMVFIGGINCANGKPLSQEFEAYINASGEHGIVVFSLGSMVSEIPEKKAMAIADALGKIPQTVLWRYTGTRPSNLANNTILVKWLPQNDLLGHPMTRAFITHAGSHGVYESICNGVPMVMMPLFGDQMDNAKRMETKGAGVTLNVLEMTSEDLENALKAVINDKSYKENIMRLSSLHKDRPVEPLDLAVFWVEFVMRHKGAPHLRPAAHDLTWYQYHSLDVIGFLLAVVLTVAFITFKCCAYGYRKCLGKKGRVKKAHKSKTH
Chain of UGT1A3 (P35503 whole entry): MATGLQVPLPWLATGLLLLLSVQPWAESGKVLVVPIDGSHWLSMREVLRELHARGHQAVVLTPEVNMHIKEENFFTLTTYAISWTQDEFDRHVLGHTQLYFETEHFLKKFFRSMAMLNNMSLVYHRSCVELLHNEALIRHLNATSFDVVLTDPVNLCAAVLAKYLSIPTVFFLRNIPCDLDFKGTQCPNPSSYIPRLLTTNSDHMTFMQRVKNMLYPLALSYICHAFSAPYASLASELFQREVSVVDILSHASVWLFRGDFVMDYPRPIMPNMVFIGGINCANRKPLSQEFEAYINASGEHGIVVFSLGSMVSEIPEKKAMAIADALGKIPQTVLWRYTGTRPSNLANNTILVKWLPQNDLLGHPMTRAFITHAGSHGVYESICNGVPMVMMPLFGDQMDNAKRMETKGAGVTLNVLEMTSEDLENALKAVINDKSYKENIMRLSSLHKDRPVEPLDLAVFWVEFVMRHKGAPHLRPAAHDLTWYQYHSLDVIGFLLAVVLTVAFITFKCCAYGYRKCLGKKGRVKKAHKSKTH
Chain of Broad substrate specificity ATP-binding cassette transporter ABCG2 (Q9UNQ0 whole entry): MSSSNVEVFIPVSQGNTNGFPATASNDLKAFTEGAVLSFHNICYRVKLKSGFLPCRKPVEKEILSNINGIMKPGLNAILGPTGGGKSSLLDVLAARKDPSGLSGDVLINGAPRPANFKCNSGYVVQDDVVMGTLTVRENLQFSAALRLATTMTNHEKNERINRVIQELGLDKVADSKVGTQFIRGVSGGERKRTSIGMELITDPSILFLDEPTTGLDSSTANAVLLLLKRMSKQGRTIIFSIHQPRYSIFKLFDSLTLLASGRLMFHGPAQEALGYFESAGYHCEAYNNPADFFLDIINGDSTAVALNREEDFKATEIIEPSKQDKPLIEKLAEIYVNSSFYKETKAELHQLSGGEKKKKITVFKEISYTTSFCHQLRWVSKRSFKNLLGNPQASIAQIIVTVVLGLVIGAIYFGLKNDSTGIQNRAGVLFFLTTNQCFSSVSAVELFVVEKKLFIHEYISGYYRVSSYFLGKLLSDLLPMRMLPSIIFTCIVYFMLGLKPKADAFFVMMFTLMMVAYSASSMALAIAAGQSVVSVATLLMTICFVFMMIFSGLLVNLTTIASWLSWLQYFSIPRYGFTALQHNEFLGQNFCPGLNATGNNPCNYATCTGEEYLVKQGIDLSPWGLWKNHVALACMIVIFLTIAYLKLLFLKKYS
Chain of Multidrug and toxin extrusion protein 1 (Q96FL8 whole entry): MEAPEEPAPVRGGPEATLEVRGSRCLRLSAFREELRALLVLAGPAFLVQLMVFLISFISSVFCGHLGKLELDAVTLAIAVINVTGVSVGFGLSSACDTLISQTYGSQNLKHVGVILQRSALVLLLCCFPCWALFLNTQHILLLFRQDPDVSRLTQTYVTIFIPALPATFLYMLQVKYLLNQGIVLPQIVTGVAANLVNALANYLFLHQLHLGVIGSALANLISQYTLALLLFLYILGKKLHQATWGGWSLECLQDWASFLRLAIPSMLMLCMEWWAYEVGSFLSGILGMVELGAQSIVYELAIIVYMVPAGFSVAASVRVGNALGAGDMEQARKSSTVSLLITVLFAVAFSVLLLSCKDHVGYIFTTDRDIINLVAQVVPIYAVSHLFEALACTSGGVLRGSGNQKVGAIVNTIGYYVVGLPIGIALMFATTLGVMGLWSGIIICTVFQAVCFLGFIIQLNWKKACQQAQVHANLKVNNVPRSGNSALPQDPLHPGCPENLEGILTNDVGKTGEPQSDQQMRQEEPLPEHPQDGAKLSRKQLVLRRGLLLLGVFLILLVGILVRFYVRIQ
Chain of UGT1A9 (O60656 whole entry): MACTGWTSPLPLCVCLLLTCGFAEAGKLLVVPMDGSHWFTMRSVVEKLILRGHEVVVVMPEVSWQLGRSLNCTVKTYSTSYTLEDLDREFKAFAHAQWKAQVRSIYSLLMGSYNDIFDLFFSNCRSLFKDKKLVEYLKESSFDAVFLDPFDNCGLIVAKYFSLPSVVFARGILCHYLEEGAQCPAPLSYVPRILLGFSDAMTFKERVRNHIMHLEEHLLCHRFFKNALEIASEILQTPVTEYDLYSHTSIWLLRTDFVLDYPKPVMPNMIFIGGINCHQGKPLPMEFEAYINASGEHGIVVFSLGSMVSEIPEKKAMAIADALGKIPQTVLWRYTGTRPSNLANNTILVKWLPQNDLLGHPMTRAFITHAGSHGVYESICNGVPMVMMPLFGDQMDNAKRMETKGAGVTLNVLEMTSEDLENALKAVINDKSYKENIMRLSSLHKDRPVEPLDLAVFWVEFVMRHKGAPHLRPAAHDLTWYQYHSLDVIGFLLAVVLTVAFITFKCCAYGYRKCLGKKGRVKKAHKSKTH
Chain of Solute carrier organic anion transporter family member 1B1 (Q9Y6L6 whole entry): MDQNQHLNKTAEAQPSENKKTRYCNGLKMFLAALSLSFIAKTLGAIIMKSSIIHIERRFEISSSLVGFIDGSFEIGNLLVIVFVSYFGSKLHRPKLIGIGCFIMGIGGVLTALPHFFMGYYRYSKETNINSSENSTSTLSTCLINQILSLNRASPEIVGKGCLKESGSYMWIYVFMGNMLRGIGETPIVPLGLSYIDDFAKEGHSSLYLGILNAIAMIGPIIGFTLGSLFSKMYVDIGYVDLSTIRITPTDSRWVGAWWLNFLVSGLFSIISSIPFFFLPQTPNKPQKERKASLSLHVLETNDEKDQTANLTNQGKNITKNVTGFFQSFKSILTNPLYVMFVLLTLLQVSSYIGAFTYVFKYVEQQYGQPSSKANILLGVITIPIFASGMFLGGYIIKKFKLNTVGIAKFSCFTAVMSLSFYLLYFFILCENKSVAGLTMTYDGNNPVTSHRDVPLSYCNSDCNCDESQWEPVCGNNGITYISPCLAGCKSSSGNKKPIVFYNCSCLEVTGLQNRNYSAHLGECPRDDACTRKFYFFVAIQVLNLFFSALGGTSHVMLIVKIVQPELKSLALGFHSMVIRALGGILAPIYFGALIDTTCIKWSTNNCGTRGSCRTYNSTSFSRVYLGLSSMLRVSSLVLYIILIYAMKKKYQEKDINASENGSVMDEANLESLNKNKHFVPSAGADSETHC

IC50 [1]: 3.9 µM | microsomal CLint [2]: < 10 µL/min/mg | Papp [3]: 333 nm/s | CL [4]: < 5.8 µL/min/pmol | IC50 [5]: 4 µM | CLH [6]: 8 µL/min/mg | logD [7]: 2.04 | inhibition (INH) [8]: Active | CL [9]: < 2.9 µL/min/pmol | solubility kinetic [10]: 96 µM (≈ 35.7 µg/mL) | microsomal CLint [11]: 35 µL/min/mg | half-life [12]: 39 min | inhibition (INH) [13]: Active | activity at 10 µM [14]: 62% | fraction unbound [15]: 0.363 | PPB [16]: Not Active | Retention time [17]: 26.7 min | half-life [18]: 85 min | Drug uptake [19]: Metabolite_Detected | activity at 10 µM [20]: 12% | Retention_time [21]: 8.2 min | half-life [22]: > 138 min | half-life [23]: 7 min | inhibition (INH) [24]: Active | inhibition (INH) [25]: Active | CLH [27]: 98 µL/min/mg | Retention_time [28]: 8.1 min | inhibition (INH) [29]: Active
Compound: CCS(=O)(=O)c1ccc2oc(-c3ccc4c(c3)C=C[C@H](O)[C@H]4O)nc2c1
IC50 [26]: 10 µM

From ChEMBL document CHEMBL4376826 (J Med Chem, 2020)
